The values below come from ChEMBL document CHEMBL2150869, “Superpotent [Dmt¹] dermorphin tetrapeptides containing the 4-aminotetrahydro-2-benzazepin-3-one scaffold with mixed μ/δ opioid receptor agonistic properties” (J Med Chem, 2011).

The species named for assay [1] is Rattus norvegicus. Nature of the assay: Selectivity index, ratio of EC50 for rat brain DOR to EC50 for rat brain MOR by cAMP accumulation assay.
Assay [2] addresses T1, Delta-type opioid receptor (Homo sapiens, UniProt P41143). In words: Agonist activity at human DOR expressed in HEK293 cell membrane assessed as inhibition of forskolin-induced cAMP accumulation by liquid scintillation counting. The assay is classed as functional, cell membranes. The method in brief:
(§1)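 HEK293 cells stably expressing the μ- or δ-opioid receptor, prelabelled for 24 h with [3H]adenine. Cells treated with ligand (10 fM to 10 μM or 1 pM to 10 μM) plus 50 μM forskolin for 30 min at 37 °C. Read-out is [3H]cAMP over total [3H]adenine nucleotides by scintillation counting, given as percent of forskolin-stimulated accumulation.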

For assay [3], the target named is Kappa-type opioid receptor (Homo sapiens, UniProt P41145). In words: Displacement of [3H]diprenorphine from human KOR expressed in HEK293 cell membrane by liquid scintillation counting. The assay is classed as cell membranes. (In general: In a radioligand displacement assay an active substance lowers the binding of a labelled ligand.)
For assay [4], the species on record is Homo sapiens. Nature of the assay: Selectivity index, ratio of Ki for human DOR to Ki for human MOR by radioligand displacement assay. In a few lines:
(§2)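 Membranes (20 μg) from HEK293 cells stably expressing μ- or δ-OR incubated with [3H]diprenorphine (3.75 nM) for 45 min at 30 °C in 50 mM Tris-HCl pH 7.5, 100 mM NaCl, 10 mM MgCl2. Nonspecific binding defined with 10 μM naloxone. Bound ligand collected by GF/C filtration and counted by liquid scintillation.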

Assay [5] addresses T2, Mu-type opioid receptor (Homo sapiens, UniProt P35372). In words: Agonist activity at human MOR expressed in HEK293 cells assessed as stimulation of ERK1/2 phosphorylation at 1 uM after 2 mins by Western blotting. The assay is classed as functional, cell-based. In a few lines:
(§3)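 HEK293 cells stably expressing the μ- or δ-opioid receptor, serum-starved 16 h, then exposed to ligand at 37 °C for the indicated times. Whole lysates run on 10% SDS-PAGE and immunoblotted for phospho-ERK1/2, with the blot reprobed for total ERK as loading control. Three independent experiments.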
On the technique in general: A western blot detects proteins with antibodies after separation by electrophoresis.

Assay [6] concerns the target T2, Mu-type opioid receptor. In words: Displacement of [3H]diprenorphine from human MOR expressed in HEK293 cell membrane by liquid scintillation counting. The assay is classed as cell membranes. In a few lines:
as §2

The target in assay [7] is T2, Mu-type opioid receptor. In words: Agonist activity at human MOR expressed in HEK293 cell membrane assessed as inhibition of forskolin-induced cAMP accumulation by liquid scintillation counting relative to control. Type of assay: functional, cell membranes.
Assay [8] deals with T1, Delta-type opioid receptor. In words: Agonist activity at human DOR expressed in HEK293 cell membrane assessed as inhibition of forskolin-induced cAMP accumulation by liquid scintillation counting relative to control. Type of assay: functional, cell membranes. In general terms: cAMP levels reflect the balance of adenylyl cyclase and phosphodiesterase activity.
Assay [9] deals with T2, Mu-type opioid receptor. Nature of the assay: Agonist activity at human MOR expressed in HEK293 cell membrane assessed as inhibition of forskolin-induced cAMP accumulation by liquid scintillation counting. Type of assay: functional, cell membranes. The method in brief:
as §1

For assay [10], the target named is T1, Delta-type opioid receptor. In words: Agonist activity at human DOR expressed in HEK293 cells assessed as stimulation of ERK1/2 phosphorylation at 1 uM after 2 mins by Western blotting. Type of assay: functional, cell-based. In a few lines:
as §3

Assay [11] has as its target T1, Delta-type opioid receptor. Nature of the assay: Displacement of [3H]diprenorphine from human DOR expressed in HEK293 cell membrane by liquid scintillation counting. Type of assay: cell membranes. The method in brief:
as §2

In assay [12] the target is T3, Opioid receptors; mu and delta (Mus musculus, UniProt P42866+P32300). Nature of the assay: Agonist activity at MOR/DOR in NMRI mouse frontal cortex assessed as reduction in spinal cord network activity by electrophysiology assay. The assay is classed as functional, tissue-based. The method in brief: (§4)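 Primary neuronal networks from frontal cortex or spinal cord grown on microelectrode array neurochips for 4 weeks to 3 months. Accumulating concentrations from 1 fM to 100 μM (nine steps), each recorded for 1 h at 37 °C, pH 7.4. Spike rate and burst duration taken from the last 30 min stable phase in 60 s bins. EC50 obtained by logistic dose-response fitting.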

The target of assay [13] is Delta-type opioid receptor (Rattus norvegicus, UniProt P33533). In words: Displacement of [3H]deltorphin2 from DOR in rat brain homogenates by liquid scintillation counting. Type of assay: tissue-based.
For assay [14], the target named is Mu-type opioid receptor (Rattus norvegicus, UniProt P33535). In words: Displacement of [3H]naloxone from MOR in rat brain homogenates by liquid scintillation counting. The assay is classed as tissue-based.
The target of assay [15] is Opioid receptors; mu and delta (Mus musculus) (UniProt P42866+P32300). In words: Agonist activity at MOR/DOR in NMRI mouse frontal cortex or spinal cord networks assessed as reduction in spinal cord network activity by electrophysiology assay relative to gabapentin. The assay is classed as functional, tissue-based. The arrangement: scale not given: the % may be the effect or the level left.

In assay [16] the target is T3, Opioid receptors; mu and delta. In words: Agonist activity at MOR/DOR in NMRI mouse spinal cord assessed as reduction in spinal cord network activity by electrophysiology assay. Type of assay: functional. In a few lines: as §4
Assay [17] concerns the target T2, Mu-type opioid receptor. Nature of the assay: Agonist activity at human MOR expressed in HEK293 cells assessed as stimulation of ERK1/2 phosphorylation at […] after 2 mins by Western blotting. The assay is classed as functional, cell-based. The method in brief: as §3

pEC50, pIC50, pKi: −log10 of the molar value. The source made the active and inactive calls. The rule behind the calls is not given here. Where a SMILES comes first, the peptide text is derived from it. [ ]: non-standard residue; d: D form. Dmt = Cc1cc(O)cc(C)c1C[C@H](N)C(=O)O; dNMeA = CN[C@H](C)C(=O)O; Sar = CNCC(=O)O

Chain of Delta-type opioid receptor (Rattus norvegicus, UniProt P33533) (P33533 whole entry): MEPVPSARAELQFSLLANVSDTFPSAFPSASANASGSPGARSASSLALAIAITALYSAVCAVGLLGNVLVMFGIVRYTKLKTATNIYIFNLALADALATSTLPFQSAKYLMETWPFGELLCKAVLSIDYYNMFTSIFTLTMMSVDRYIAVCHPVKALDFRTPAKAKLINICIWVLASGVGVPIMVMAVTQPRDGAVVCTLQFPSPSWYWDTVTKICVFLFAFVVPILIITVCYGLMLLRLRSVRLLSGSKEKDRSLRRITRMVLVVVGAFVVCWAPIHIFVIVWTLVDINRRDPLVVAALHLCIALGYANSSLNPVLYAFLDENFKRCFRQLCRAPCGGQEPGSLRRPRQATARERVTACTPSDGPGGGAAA
Chain of Mu-type opioid receptor (Rattus norvegicus, UniProt P33535) (P33535 whole entry): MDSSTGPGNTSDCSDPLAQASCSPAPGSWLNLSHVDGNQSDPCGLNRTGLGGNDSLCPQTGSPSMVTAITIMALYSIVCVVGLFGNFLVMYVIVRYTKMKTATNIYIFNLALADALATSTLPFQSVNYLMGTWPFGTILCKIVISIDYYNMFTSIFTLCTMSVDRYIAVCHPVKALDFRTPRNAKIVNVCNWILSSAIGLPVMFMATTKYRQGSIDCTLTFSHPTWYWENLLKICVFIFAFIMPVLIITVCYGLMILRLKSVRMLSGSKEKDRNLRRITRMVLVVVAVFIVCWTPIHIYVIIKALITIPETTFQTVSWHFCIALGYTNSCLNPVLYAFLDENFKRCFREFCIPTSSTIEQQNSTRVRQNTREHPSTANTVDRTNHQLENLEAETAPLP
T2 sequence (P35372 whole entry): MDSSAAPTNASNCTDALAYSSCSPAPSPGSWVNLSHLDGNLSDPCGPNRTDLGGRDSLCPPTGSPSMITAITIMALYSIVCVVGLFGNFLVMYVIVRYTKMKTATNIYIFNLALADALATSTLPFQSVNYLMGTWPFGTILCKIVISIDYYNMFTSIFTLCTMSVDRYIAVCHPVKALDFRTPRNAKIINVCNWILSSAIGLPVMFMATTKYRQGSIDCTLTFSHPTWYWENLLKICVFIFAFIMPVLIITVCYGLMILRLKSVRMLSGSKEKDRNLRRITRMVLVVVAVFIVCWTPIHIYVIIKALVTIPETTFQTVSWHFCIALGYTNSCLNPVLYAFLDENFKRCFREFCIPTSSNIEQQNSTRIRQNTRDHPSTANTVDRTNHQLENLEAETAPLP
T1 sequence (P41143 whole entry): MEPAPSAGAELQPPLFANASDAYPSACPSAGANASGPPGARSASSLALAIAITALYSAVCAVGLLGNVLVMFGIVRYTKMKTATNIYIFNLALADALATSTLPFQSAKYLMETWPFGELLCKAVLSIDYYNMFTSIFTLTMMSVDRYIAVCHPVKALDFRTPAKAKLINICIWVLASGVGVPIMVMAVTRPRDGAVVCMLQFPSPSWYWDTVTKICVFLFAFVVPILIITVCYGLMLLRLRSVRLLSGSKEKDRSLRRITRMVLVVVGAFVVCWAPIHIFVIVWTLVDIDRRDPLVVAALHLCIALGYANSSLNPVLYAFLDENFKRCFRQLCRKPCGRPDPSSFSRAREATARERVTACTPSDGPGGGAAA
Chain of Opioid receptors; mu and delta (Mus musculus) (P32300 whole entry, looked up): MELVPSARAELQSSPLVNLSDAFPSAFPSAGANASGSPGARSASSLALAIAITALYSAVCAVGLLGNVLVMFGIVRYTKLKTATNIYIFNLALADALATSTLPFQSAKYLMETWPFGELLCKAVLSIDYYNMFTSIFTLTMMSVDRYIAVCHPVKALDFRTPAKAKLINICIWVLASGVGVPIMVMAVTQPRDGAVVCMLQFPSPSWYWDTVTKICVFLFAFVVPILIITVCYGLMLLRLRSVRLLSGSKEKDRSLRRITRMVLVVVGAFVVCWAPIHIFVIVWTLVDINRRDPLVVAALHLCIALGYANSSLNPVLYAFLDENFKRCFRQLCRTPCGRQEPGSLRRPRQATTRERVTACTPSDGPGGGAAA
Chain of Opioid receptors; mu and delta (Mus musculus) (P42866 whole entry, looked up): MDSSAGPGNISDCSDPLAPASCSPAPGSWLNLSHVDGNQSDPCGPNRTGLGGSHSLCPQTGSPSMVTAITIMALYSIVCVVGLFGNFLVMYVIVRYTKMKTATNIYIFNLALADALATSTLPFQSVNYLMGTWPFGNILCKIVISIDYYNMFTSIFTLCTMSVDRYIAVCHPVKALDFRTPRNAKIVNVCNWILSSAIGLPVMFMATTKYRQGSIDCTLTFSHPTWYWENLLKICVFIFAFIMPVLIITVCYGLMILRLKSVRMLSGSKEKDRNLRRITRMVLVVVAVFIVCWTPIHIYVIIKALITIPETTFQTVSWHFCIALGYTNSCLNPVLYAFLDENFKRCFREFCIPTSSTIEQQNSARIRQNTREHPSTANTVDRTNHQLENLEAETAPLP
Chain of Kappa-type opioid receptor (P41145 whole entry): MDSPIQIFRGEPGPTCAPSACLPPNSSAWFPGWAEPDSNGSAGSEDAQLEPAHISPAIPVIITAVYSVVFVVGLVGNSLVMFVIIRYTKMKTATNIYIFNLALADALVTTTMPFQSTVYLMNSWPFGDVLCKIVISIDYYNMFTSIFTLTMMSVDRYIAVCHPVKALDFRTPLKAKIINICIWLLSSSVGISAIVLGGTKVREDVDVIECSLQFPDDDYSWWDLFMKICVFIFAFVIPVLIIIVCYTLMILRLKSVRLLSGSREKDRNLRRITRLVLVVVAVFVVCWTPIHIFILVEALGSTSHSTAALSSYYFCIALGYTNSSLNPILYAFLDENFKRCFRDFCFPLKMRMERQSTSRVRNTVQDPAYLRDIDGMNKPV

Usually pEC50 stands for −log10 of the EC50, conventionally taken in molar units. A word on the pKi: it is −log10 of the Ki, conventionally taken in molar units. One may read the Emax as the size of the effect at its maximum, as opposed to the concentration needed. For `Cc1cc(O)cc(C)c1C[C@H](N)C(=O)N[C@H](C)C(=O)N[C@H]1Cc2ccccc2CN(CC(N)=O)C1=O`, in assay [1], the Ratio EC50 was 2.04. Besides, the pEC50 in assay [2] was 9.77; in [9], 10.08. Besides, the pKi in assay [3] was less than 3.00; in [6], 6.77; in [11], 7.74. In addition, in assay [4], the Ratio Ki came to 0.106. Also, the result in [5] and in [10] was Active. Further, the results for the Emax in [7] and in assay [8] were 78% and 66%, respectively.
In general, pIC50 refers to the negative decadic logarithm of the IC50, by convention in mol/L. On to `Cc1cc(O)cc(C)c1C[C@H](N)C(=O)N(C)[C@H](C)C(=O)N[C@@H](Cc1ccccc1)C(=O)N(C)CC(N)=O` (H-[Dmt][dNMeA]F[Sar]-NH2), for which, in [1], the Ratio EC50 came out at 55700. Also, the EC50 came to 1.29 ×10⁻¹³ M in assay [12] and 2.87 ×10⁻¹⁰ M in assay [16]. In addition, the values for the pEC50 in assay [2] and in [9] were 5.36 and 10.10, respectively. Also, the pKi in assay [3] is less than 3.00; in assay [6], 7.22; in assay [11], 6.89. The pIC50 in assay [13] was 8.31; in [14], 9.52. Moreover, the Ratio Ki in assay [4] came to 2.2. In addition, the result in [5] and in assay [10] was Active. For the same compound, the Emax in assay [7] stood at 71%; in assay [8], 72%. For the same compound, the Activity in [15] was determined as 1%.
Turning to `C[C@H](C(=O)N[C@@H](Cc1ccccc1)C(=O)N(C)CC(N)=O)N(C)C(=O)[C@@H](N)Cc1ccc(O)cc1` (H-Y[dNMeA]F[Sar]-NH2), in assay [1], the Ratio EC50 came out at 293. The EC50 in [12] was determined as 5 ×10⁻¹² M; in [16] it was 1060 nM. Also, the pEC50 was 6.02 in assay [2] and 8.48 in assay [9]. In addition, the pKi in assay [3] is less than 3.00; in assay [6], 5.96; in [11], less than 5.00. The results for the pIC50 in [13] and in assay [14] were 8.15 and 7.55, respectively. Also, the outcome in assay [5] and in assay [10] was Active. Besides, the Emax in assay [7] turned out to be 77%; in [8] it was 74%. Besides, in [15], the Activity worked out at 3%.
Turning to `Cc1cc(O)cc(C)c1C[C@H](N)C(=O)N(C)[C@H](C)C(=O)N[C@H]1Cc2ccccc2CN(CC(N)=O)C1=O`, the Ratio EC50 in assay [1] was 9.2. The EC50 in [12] was 1.61 ×10⁻¹⁵ M; in assay [16] it was 1.3 nM. The pEC50 in assay [2] is 10.80; in [9] it was 11.76. The pKi is less than 3.00 in assay [3], 7.83 in assay [6] and 8.30 in assay [11]. Besides, the pIC50 in assay [13] and in assay [14] was 9.02 in each case. Besides, the Ratio Ki in [4] turned out to be 0.34. For the same compound, the Emax in assay [7] is 72%; in [8], 61%. For the same compound, the Activity in [15] turned out to be 21%. Besides, the result in [10] and in assay [17] was Active.
As for `C[C@H](C(=O)N[C@H]1Cc2ccccc2CN(CC(N)=O)C1=O)N1Cc2cc(O)ccc2C[C@H](N)C1=O`, the EC50 was found to be 5.67 ×10⁻⁷ M in assay [12] and 6.7 nM in assay [16]. The figures for the pKi in assay [3], in assay [6] and in [11] were less than 3.00, 5.57 and 6.80, respectively. In addition, the pIC50 in assay [13] is 7.75; in [14] it was 7.68. In assay [4], the Ratio Ki amounted to 0.059. In addition, the values for the Emax in [7] and in [8] were 78% and 79%, respectively. The pEC50 in [9] is 8.29. Further, the Activity in assay [15] was determined as 14%. Further, the result in [10] and in assay [17] was Active.
